Source: PubChem (Johns Hopkins Ion Channel Center)
This is a sample that favours compounds with a hit; in the whole collection about 3.5% have one here.
MrgX1 agonist: agonists of human MrgX1 receptor | 310,000 compounds, 0.44% hits | AID 588627 | Q96LB2 | B-score at 10 µM | MrgX1-HEK293 cells, Fluo-4 calcium fluorescence, agonist mode; stronger effect = higher value;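 active = calcium response B-score plate-corrected fluorescence ratio at least 3 library SD, with starting fluorescence B-score inside 5 SD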
Target sequence (Q96LB2 whole entry, looked up): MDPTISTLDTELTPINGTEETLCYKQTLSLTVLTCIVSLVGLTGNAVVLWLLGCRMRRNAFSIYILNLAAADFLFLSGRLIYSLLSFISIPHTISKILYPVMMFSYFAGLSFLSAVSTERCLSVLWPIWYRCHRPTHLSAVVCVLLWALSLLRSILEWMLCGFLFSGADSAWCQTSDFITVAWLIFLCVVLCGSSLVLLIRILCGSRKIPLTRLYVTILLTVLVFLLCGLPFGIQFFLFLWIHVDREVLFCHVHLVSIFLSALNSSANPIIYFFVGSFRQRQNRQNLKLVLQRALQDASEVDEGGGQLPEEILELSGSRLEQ
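Test system: HEK293 cells stably expressing human MrgX1 receptor; Input: fifteen thousand cells per well; Dosing: compound delivered in addition one of three; Schedule: overnight seeding, then 1 h dark dye loading; Technique: Fluo-4 NW calcium fluorescence; Measure: B-scored fluorescence response ratio; Controls: positive and negative controls per plate.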
MrgX1 antagonist: human MrgX1 receptor antagonism, primary screen | Q96LB2 | MRGX1-HEK293 calcium flux, Fluo-4, BAM8-22 antagonism; stronger effect = lower value | B-score at 10 µM | 310,000 compounds, 1.3% hits | AID 588676;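 active = calcium-response B-score plate-corrected more than 3 library SD below zero, starting fluorescence within 5 deviations, no agonist response on first addition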;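 also: peak minus trough fluorescence over baseline after final BAM8-22 challenge near maximal dose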
RGS4 pot: RGS4 potentiation or activation. 310,000 compounds, 0.92% hits. HEK293 M3R/inducible RGS4, carbachol calcium flux Fluo4; stronger effect = lower value. AID 463111. B-score at 10 µM;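 active = B-score of the integrated calcium signal more than 4 SD below the library mean, with starting fluorescence not abnormally high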;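 also: negative B-score means reduced calcium response which marks RGS4 activation or potentiation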
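Also added: carbachol at ECmax as muscarinic agonist stimulus; Assay system: HEK293 cells with stable M3R and inducible RGS4; Timing: overnight RGS4 induction, 30 min dye load 37 °C, 20 min compound RT; Measured by: Fluo4-AM (2 µM) calcium-flux fluorescence, kinetic read.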
MrgX1 PAM: human MrgX1 positive allosteric modulation, primary screen; Q96LB2; MrgX1-HEK293, Fluo-4 calcium flux, FDSS; stronger effect = higher value; B-score at 10 µM; 310,000 compounds, 0.63% hits;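 active = plate-corrected calcium response at least 3 library SD above typical, normal starting fluorescence, not activating the receptor alone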;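 also: compound read alongside a low EC10 to EC30 dose of BAM8-22 agonist; peak minus trough fluorescence over baseline measured at the second addition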
RGS4 inh: human RGS4 inhibition | B-score at 10 µM | HEK293 M3R/RGS4 inducible, Fluo-4 calcium flux; stronger effect = higher value; triggered by carbachol at its EC20 | AID 463165 | 310,000 compounds, 0.45% hits | P49798;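 active = B-score, a plate-corrected calcium signal, over three deviations above library mean, with baseline fluorescence within five deviations of library mean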;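 also: RGS4 expression induced by doxycycline in cells with stable M3 receptor; B-score is computed from the integrated fluorescence ratio over baseline after carbachol; higher B-score means a larger calcium signal and so more RGS4 inhibition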
Target sequence (P49798 whole entry, looked up): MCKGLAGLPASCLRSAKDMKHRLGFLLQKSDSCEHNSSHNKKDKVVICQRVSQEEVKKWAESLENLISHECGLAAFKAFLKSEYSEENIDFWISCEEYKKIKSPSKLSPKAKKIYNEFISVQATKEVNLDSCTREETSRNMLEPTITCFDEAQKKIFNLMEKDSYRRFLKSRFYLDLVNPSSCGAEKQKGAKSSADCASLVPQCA
* = called active by the depositor; i = inactive; nt = no result shown.

SMILES	MrgX1 agonist	MrgX1 antagonist	RGS4 pot	MrgX1 PAM	RGS4 inh
COc1ccc(OC)c2c(=O)cc(C(=O)O)[nH]c12	i	i	i	i	i
O=C(NC(=S)Nc1ccc(CN2CCCCC2)cc1)c1cccc(OCc2ccccc2)c1	i	i	-7.5*	i	i
Cc1ccc(S(=O)(=O)N(CC(=O)Nc2cccc(N(C)S(C)(=O)=O)c2)c2ccc(Cl)c(Cl)c2)cc1	i	i	-11*	i	i
CCCCn1c(-c2ccc([N+](=O)[O-])cc2)n[nH]c1=S	i	i	-10*	i	i
Nc1c(/C=C2\C=Nc3ccccc32)c(=O)nc2sc(CC(=O)N3CCOCC3)nn12	i	i	i	10*	i
CC(=O)c1cc(CC=C(C)C)c(O)c(CC=C(C)C)c1O	i	i	i	i	i
COc1ccc(Cc2noc(CN3CCCC(OCc4ccccn4)C3)n2)cc1OC (stereo not drawn)	i	i	i	i	i
O=C(/C=C\Nc1ccc2c(c1)OCO2)c1ccc(Cl)s1	i	i	i	i	i
COc1ccc(N2C(=O)CCC(C(=O)N3CCCCC3)C2c2ccc(F)cc2)cc1 (stereo not drawn)	i	i	i	i	i
CN1CC=C2C(C#N)=C(N)C(C#N)(C#N)C(c3cccc(Cl)c3Cl)C2C1 (stereo not drawn)	i	-5.5*	i	i	i
Cc1ccc(-c2cn(-c3ccccc3)c3[n+]2CCCS3)cc1	i	i	i	i	i
CCOC(=O)C1CCCN(C(=O)c2ccc(-c3ccc([N+](=O)[O-])cc3)o2)C1 (stereo not drawn)	i	i	-9*	i	i
COc1cccc(/C=N/n2c(-c3n[nH]c4c3CCC4)n[nH]c2=S)c1OC	i	i	-7.3*	i	i
CCCN(CC(=O)Nc1ccccc1C)C(=O)c1ccc(Cl)c(S(=O)(=O)N2CCCC2)c1	i	i	i	i	i
COc1ccc(-c2[nH]ncc2CN2CCN(C(=O)c3ccco3)CC2)cc1F	i	i	i	i	i
O=C(/C=C/Nc1ccc(F)c(F)c1)c1cccs1	i	i	i	i	i
O=C(/C=C/c1cccc(Br)c1)NCC1CCCCC1	i	-7*	i	i	i
CCS(=O)(=O)C1=NN2C(=N)/C(=C\c3ccc(OC(=O)c4ccco4)c(OC)c3)C(=O)N=C2S1	i	i	i	i	i
Cn1c(=O)c2nc3ccccc3nc2n(C)c1=O	i	i	-7.5*	i	i
CC(C)[C@H](NC(=O)[C@H](CCCN=C(N)N)NC(=O)NC(Cc1ccccc1)C(=O)O)C(=O)NC(C=O)CCCN=C(N)N (stereo partly drawn)	46*	i	i	i	i
O=C(Nc1cccc(Br)c1)c1ccc(CN2CCc3ccccc3C2)cc1	i	-6.1*	-8.8*	i	i
Cc1cc(C(=O)N/N=C/c2cccs2)no1	28*	i	i	i	i
CC(=O)Nc1ccc(S(=O)(=O)NCCC(=O)NCC2COc3ccccc3O2)cc1 (stereo not drawn)	i	i	i	i	i
N#Cc1c(C(F)(F)F)cc(-c2ccco2)nc1SCc1ccncc1	i	-5.1*	i	i	i
CCc1noc(C)c1C(=O)NCCc1ccccc1	i	i	i	i	i
SMILES	MrgX1 agonist	MrgX1 antagonist	RGS4 pot	MrgX1 PAM	RGS4 inh
CC1CCN(CCCCOc2ccccc2Br)CC1	i	i	i	i	i
Cc1cc(C)c[n+](-c2[nH]c(=O)sc2/C=N/NC([S-])=Nc2ccccc2)c1	i	-6.7*	i	i	i
CCCc1cc(C(=O)Nc2cccc3ccccc23)n(C)n1	i	i	i	i	i
CC(C)CCNc1nc(N)c([N+](=O)[O-])c(NCCO)n1	i	i	i	i	i
CC(=O)N1CC(C)Sc2ccc(S(=O)(=O)NCc3ccc(Cl)cc3)cc21 (stereo not drawn)	i	i	i	i	i
CC(C)CC(OC(=O)c1ccco1)C(=O)NC1CCCC1 (stereo not drawn)	i	i	i	i	i
COc1cc(/C=C2/SC(=S)N(C)C2=O)ccc1OC(=O)c1ccco1	i	-5*	i	i	i
COC(=O)c1ccc(NC(=O)COc2ccc([N+](=O)[O-])cc2)cc1	i	i	i	i	i
COc1ccc(OCC(=O)Nc2ccccc2N2CCCCC2)cc1	i	i	i	15*	i
COc1cc(/C=C2/C(=O)N(c3cccc(Br)c3)N=C2C)cc(OC)c1O	62*	i	i	i	i
O=C(CSc1n[nH]c(-c2ccncc2)n1)Nc1ccccc1Cl	i	i	i	i	i
COc1cccc(/C=C/C(=O)Nc2ccc3nc4n(c(=O)c3c2)CCCC4)c1OC	i	i	i	i	i
CCC(=O)c1ccc(OCC(=O)OCC(=O)NCCCc2ccccc2)cc1	i	i	i	i	i
CCc1ccc2oc(-c3ccc(OC)cc3)cc(=Nc3c(C)n(C)n(-c4ccccc4)c3=O)c2c1	i	i	-7.4*	i	i
O=[N+]([O-])c1ccc(N/N=C/c2cn(-c3ccccc3)nc2-c2ccccc2)cc1	i	-4.5*	i	i	i
COc1ccc(NC(=S)N2CCCC(c3nc4ccc(C)cc4[nH]3)C2)c(OC)c1 (stereo not drawn)	i	i	i	i	i
COc1cc(N)c(C(O)c2nccc3cc(OC)c(OC)cc23)cc1OC (stereo not drawn)	i	i	i	i	i
O=C(Nc1ccc(C(=O)O)cc1)/C(=C\C=C\c1ccccc1)NC(=O)c1cccc(Br)c1	i	i	i	i	i
O=C(N/N=C/c1c[nH]c2ccc(Br)cc12)c1ccc2c(c1)OCO2	45*	i	i	i	i
O=C(NCC(c1cccnc1)N1CCN(c2ccc(F)cc2)CC1)c1ccccc1 (stereo not drawn)	i	i	i	i	i
CC1(C)CC(=O)C/C(=N/NC(=O)COc2ccc3ccccc3c2Br)C1	i	-8*	i	i	i
C=CCn1c(SCC(=O)N2CCN(c3ccccc3)CC2)nc2c([nH]c3ccccc32)c1=O	i	i	i	i	i
